Bioassay records deposited in PubChem by several laboratories.
Yeast lifespan up – compounds extending yeast replicative lifespan, primary screen, S. cerevisiae, OD615; S. cerevisiae growth with nicotinamide; deaD strain in restrictive glucose medium; inhibition of the nicotinamide effect, % at 10 µM; 130,000 compounds, 0.68% hits; AID 775, 2007;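 active means inhibition above a set limit, placed 3 SD over the median of all compounds, cut at about 26% in these data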;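 further: 0% = nicotinamide-treated wells and 100% = cells grown without nicotinamide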
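Material: Modified budding yeast, DeaD strain | Medium: Restrictive glucose medium | Probe or stimulus: 1.5 mM nicotinamide | Dosing: Single dose 10 µM compound, 0.25% DMSO | Times: 48 h at 30 °C | Technique: OD615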
sdo1 growth – growth rescue of sdo1-depleted yeast, primary screen, S. cerevisiae, bone marrow failure model | S. cerevisiae sdo1-depleted JHY4D growth rescue, OD600 30 h; active compounds read high; pdr5 snq2 efflux-pump mutant strain | AID 817, 2007 | 140,000 compounds, 0.21% hits | z-score at 10 µM;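 active means z-score above 3 at both the 24 hr and the 30 hr optical density reads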;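 further: z-score against mean and SD of all compound wells on the same plate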
RAM inhibit – inhibitors of the yeast RAM network, primary screen, dse1pr::URA3 reporter, 5-FOA selection | S. cerevisiae dse1pr::URA3 reporter, 5-FOA growth OD615, 2 d; analog-sensitive cbk1-as2 kinase mutant strain | inhibition, % at 50 µM | 190,000 compounds, 1.8% hits | AID 868, 2007;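 active means inhibition above a set limit, 3 SD over mean compound inhibition, cut at about 8.4% in these data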;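 further: 0% = DMSO-only wells with no growth and 100% = 10 µM 1-NA-PP1 full growth; inhibition rescues growth on 5-FOA so higher OD means more RAM inhibition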
BB579 growth dn – growth inhibitors of yeast BB579 in restrictive medium, primary screen, yeast lifespan-shortening project, S. cerevisiae; OD615, 48 h; inhibition, % at 10 µM; 140,000 compounds, 0.51% hits; AID 804, 2007;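 active means inhibition above a set limit, 3 SD over the mean compound inhibition, cut at about 44% in these data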
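Test system: DeaD yeast strain BB579 / Buffer or medium: restrictive glucose-based CSMM-D medium / Doses: single 10 µM dose / Schedule: 4 h cell preincubation, 48 h compound exposure, 30 °C humidified / Technique: culture absorbance at 615 nm / Controls: amphotericin B positive control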
Starred values were filed as active, the others as inactive; nt = no result given. Rows were chosen to be rich in hits. Some 2.7% of all compounds tested hit in one or more screens of this group.

SMILES | Yeast lifespan up | sdo1 growth | RAM inhibit | BB579 growth dn
CCSc1cc(N2CCCC2)nc(-c2ccccc2Cl)n1 | 5 | -0.8 | 0 | -12
COC(=O)c1ccc(CNC(=O)COC(=O)COc2ccc(OC)cc2)cc1 | nt | nt | 0 | nt
N#Cc1ccccc1Cn1cc(/C=C/[N+](=O)[O-])c2ccccc21 | 35* | -1.1 | 6 | -2
COc1ccc(CNC(=O)c2cccnc2Sc2ccc(C)c(C)c2)cc1 | 3 | -1 | 9.3* | -47
CN(C)S(=O)(=O)c1ccc(C(=O)OCC(=O)c2ccc(OC(F)F)cc2OC(F)F)cc1 | -8 | -0.58 | 11* | -73
CCN1C(=O)CSc2ccc(C(=O)NC3CCCCC3)cc21 | 0 | -1.3 | 8.7* | -27
O=c1c(-c2ccc(Cl)cc2)[n+]([O-])c2ccccc2n1OCc1ccccn1 | 45* | -0.36 | 1 | -41
CCCn1c(=O)c(C(=O)NCc2ccco2)c(O)c2ccccc21 | nt | nt | 2 | nt
CC(/C=C1\N=C(SCc2ccccc2Cl)SC1=O)=C\c1ccccc1 | 3 | -0.14 | 10* | -60
COc1ccc(CNC(=O)C2CCN(c3nc(OC)nc(OC)n3)CC2)cc1 | 90* | 1.6 | 2 | -37
COc1ccc(-c2csc(NC(=O)/C(N=Nc3ccccc3)=C(\C)O)n2)cc1 | nt | nt | 5 | nt
CCn1c(C)c(C(C)=O)cc(C#N)c1=O | nt | nt | 0 | nt
CCn1c(SCC(N)=O)nnc1-c1ccco1 | -7 | 0.56 | -1 | -17
N#Cc1nc(COc2ccc(F)cc2)oc1N1CCC(Cc2ccccc2)CC1 | -2 | -0.25 | 9.9* | -10
CCCN(CCC)C(=O)CC(c1ccccc1)c1ccc(C)cc1O (stereo not given) | -3 | -0.84 | 0 | -19
CCOc1ccccc1N=CC1=C(O)CC(c2ccccc2)CC1=O (stereo not given) | nt | nt | 11* | nt
N#Cc1nc(COc2ccc(F)cc2)oc1N1CCN(Cc2ccccc2)CC1 | 55 | -2.7 | 0 | -66
CN1C(N)=NC(=O)/C1=C/c1ccccc1F | nt | nt | 0 | nt
COc1cccc(CC(NC(C)=O)C(=O)NC2CCN(C(=O)C3CC3)CC2)c1OC (stereo not given) | nt | nt | 0 | nt
Cc1ccc(C(=O)N/C(=C\c2ccccc2)C(=O)OCc2ccccc2)cc1 | 3 | -0.81 | 9.5* | -26
O=C(NCCCc1nc2ccccc2[nH]1)c1ccc(F)cc1 | nt | nt | 0 | nt
Cc1ccc(C(C(=O)NCC2CCCO2)N(Cc2ccccc2)C(=O)c2ccc(-c3ccccc3)[nH]2)o1 (stereo not given) | 1 | -0.49 | 10* | -73
O=C(CN(c1cccc(C(F)(F)F)c1)S(=O)(=O)c1ccc(Cl)c([N+](=O)[O-])c1)NCc1ccccc1 | -1 | -1.8 | 8 | -9
COc1ccc(OCc2nc(C#N)c(N3CCN(c4ccc(OC)cc4)CC3)o2)cc1 | 3 | -0.94 | 8.4* | -37
Cn1c(SCC(=O)N/N=C/c2ccc([N+](=O)[O-])s2)nnc1-c1ccc(Cl)cc1 | -6 | -2.4 | -1 | 99*
SMILES | Yeast lifespan up | sdo1 growth | RAM inhibit | BB579 growth dn
CCCCCCCCCCCCCCCC[n+]1cccc(C(=O)N(CC)CC)c1 | -14 | -1.6 | -2 | 101*
CCN(Cc1ccccc1)C(c1cccc(C#N)c1)c1nnnn1C(C)(C)C (stereo not given) | -7 | -0.63 | 3 | -55
COC(=O)C1=C(C)N(CCc2cc(OC)c(OC)c(OC)c2)C(=O)N[C@H]1c1ccc(Br)cc1 | 1 | 0.12 | 3 | -45
O=c1nc(Nc2ccc(OCc3ccccc3)cc2)sc2ncccc12 | nt | nt | 9.3* | nt
Cc1ccc(C(=O)/C=C/c2cn(CN3CCN(C)CC3)c3ccccc23)cc1 | -14 | -2.6 | 1 | 73*
CCC(=O)NNC(=O)c1c(O)c2ccccc2[nH]c1=O | nt | nt | 1 | nt
CSCCC(NC(=O)c1ccc(Cl)cc1)C(=O)OCC(=O)Nc1cc(Cl)ccc1C#N (stereo not given) | -4 | -0.66 | 8.7* | 2
O=C(COC(=O)Cc1cccc2ccccc12)Nc1ccccc1-c1ccccc1 | -2 | -1 | 11* | -24
Cc1ccc(-c2csc(C3=C(O)CN(NC(=O)c4ccc([N+](=O)[O-])cc4)C3=N)n2)cc1 | nt | nt | 8.6* | nt
CC(=O)C1=C(O)CC(c2ccccc2)CC1=NCCc1c(C)[nH]c2ccc(C)cc12 (stereo not given) | 4 | -0.59 | 8 | -11
CC(=O)NCC(=O)OCC(=O)c1ccc(C)c(C)c1 | -1 | 0.89 | 1 | 12
